Assay results published in ChEMBL document CHEMBL5352422, “Development of l-Dopa-containing diketopiperazines as blood-brain barrier shuttle” (Eur J Med Chem, 2022).
Blank lines part the entries; values can stand above or below the compound they belong to. The source made the active and inactive calls. The calls are words filed in the database; no cut-off is given here.

Experiments:
[1] = Stability of the compound in stimulated gastric fluid at 10 mg/ml pepsin by measuring observed rate constant measured upto 60 mins by HPLC analysis; assay type: ADME; details: simulated gi fluid, 1 h
Method in brief: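 USP simulated gastric fluid containing pepsin, preheated, in a 37 °C shaking water bath. Samples at 0, 15, 30 and 60 min were deproteinized with ice-cold acetonitrile containing 0.5% formic acid, centrifuged at 4 °C, filtered and analyzed by HPLC. Means of three experiments.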

[2] = Stability in human plasma assessed as observed rate constant by HPLC method; assay type: ADME, cell-free
Method in brief: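 Stock added to 37 °C human plasma diluted with 0.02 M phosphate buffer pH 7.4 to 80% plasma. Aliquots taken over time were quenched with 0.01 M HCl in methanol, centrifuged 5 min at 5000 g, and supernatant analyzed by HPLC-UV. t1/2 and k_obs are means of three experiments ± SD.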

[3] = Induction of DNA damage in Primary human whole blood cell assessed as 8-OH-dG adducts formation at 500 nM incubated for 24 hrs by […] (reference value: 0.12 to 2.21 pg/ml); assay type: functional
[4] = Cytotoxicity against Primary human whole blood cell at 10 to 500 nM incubated for 24 hrs by MTT assay; assay type: toxicity, cell-based; details: 0.5 µM, dose 10-500 nM
Method in brief: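 Primary cultures (rat fetal cortical neurons; human whole-blood cultures with phytohemagglutinin) exposed to aqueous compound at 10–500 nM for 24 h at 37 °C. Then incubated with 0.7 mg/mL MTT for 30 min at 37 °C, formazan extracted with isopropanol/formic acid 95:5, read at 560 nm. Control formazan = 100% viability. Mitomycin C 10^-7 M as positive control; n = 4.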

[5] = Induction of DNA damage in rat Cerebral cortex cell assessed as 8-OH-dG adducts formation at 10 nM incubated for 24 hrs by Comet assay (reference value: 0.14 to 1.92 pg/ml); assay type: functional, Cerebral cortex neuron
[6] = Induction of DNA damage in rat Cerebral cortex cell assessed as 8-OH-dG adducts formation at 50 nM incubated for 24 hrs by […] (reference value: 0.14 to 1.92 pg/ml); assay type: functional, Cerebral cortex neuron
Method in brief: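 Primary rat cerebral cortex neurons from fetuses, grown in neurobasal medium with FCS on poly-D-lysine flasks and used after 8 days. Aqueous compound at 10–500 nM for 24 h at 37 °C. Untreated cultures served as negative control and MMC 10^-7 M as positive control. 8-OH-dG measured with a commercial ELISA-type kit and reported in pg/mL. Four independent experiments, mean ± SD.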

PC-12 [7] = experiment: Cytoprotective activity against MPP+ induced cell death in rat PC-12 cells at 10 to 500 nM preincubated with compound for 24 hrs followed by MPP+ exposure for 24 hrs by MTT assay; assay type: functional, cell-based; details: dose 10-500 nM, time 48.0 hrs
Method in brief: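 PC12 cells in RPMI with horse and fetal calf serum on polylysine-coated flasks. Pretreated 24 h with compound (10–500 nM), then 25 µM MPP+ for a further 24 h. MTT formazan solubilized in SDS/HCl, read at 550 nm. Expressed as % of untreated control absorbance; n = 3, mean ± SD.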

[8] = Induction of DNA damage in rat Cerebral cortex cell assessed as total DNA damage score at 500 nM incubated for 24 hrs by Comet assay (reference value: 36.8 to 89.2); assay type: functional, Cerebral cortex neuron
[9] = Induction of DNA damage in rat Cerebral cortex cell assessed as total DNA damage score at 10 nM incubated for 24 hrs by Comet assay (reference value: 36.8 to 89.2); assay type: functional, Cerebral cortex neuron
[10] = Induction of DNA damage in Primary human whole blood cell assessed as 8-OH-dG adducts formation at 100 nM incubated for 24 hrs by […] (reference value: 0.12 to 2.21 pg/ml); assay type: functional
PC-12 [11] = experiment: Inhibition of MPP+ induced ROS production in rat PC-12 cells at 100 nM preincubated with compound for 24 hrs followed by MPP+ treatment for 24 hrs by DCFH-DA staining based fluorescence method; details: time 48.0 hrs
[12] = Antioxidant activity against Primary human whole blood cell assessed as trolox equivalent of total antioxidant capacity at 500 nM incubated for 24 hrs (19.3 to 32.5 mmolequiv/L ); assay type: functional
[13] = Antioxidant activity against rat Cerebral cortex cell assessed as H2O2 equivalent of total oxidative stress at 10 nM incubated for 24 hrs (0.7 to 2.3 micromolequiv/L); assay type: functional, Cerebral cortex neuron
[14] = Antioxidant activity against Primary human whole blood cell assessed as H2O2 equivalent of total oxidative stress at 500 nM incubated for 24 hrs (0.6 to 1.9 micromolequiv/L); assay type: functional
[15] = Antioxidant activity against Primary human whole blood cell assessed as H2O2 equivalent of total oxidative stress at 50 nM incubated for 24 hrs (0.6 to 1.9 micromolequiv/L); assay type: functional
[16] = Induction of DNA damage in rat Cerebral cortex cell assessed as total DNA damage score at 250 nM incubated for 24 hrs by Comet assay (reference value: 36.8 to 89.2); assay type: functional, Cerebral cortex neuron
[17] = Induction of DNA damage in Primary human whole blood cell assessed as total DNA damage score at 250 nM incubated for 24 hrs by Comet assay (reference value: 35.4 to 77.9); assay type: functional
[18] = Antioxidant activity against rat Cerebral cortex cell assessed as trolox equivalent of total antioxidant capacity at 500 nM incubated for 24 hrs (14.7 to 27.5 mmolequiv/L ); assay type: functional, Cerebral cortex neuron
[19] = Induction of DNA damage in Primary human whole blood cell assessed as 8-OH-dG adducts formation at 250 nM incubated for 24 hrs by […] (reference value: 0.12 to 2.21 pg/ml); assay type: functional
[20] = Cytotoxicity against rat Cerebral cortex cell at 10 to 500 nM incubated for 24 hrs by LDH assay; assay type: toxicity, cell-based; details: cerebral cortex neuron, 0.5 µM, dose 10-500 nM
Method in brief: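 Rat fetal cortical neuron or human whole-blood cultures treated 24 h at 37 °C with aqueous compound at 10–500 nM. LDH released into 100 µL of medium measured by kit as the rate of NAD+ reduction (lactate to pyruvate), absorbance increase at 490 nm. Mitomycin C 10^-7 M as positive control; four independent experiments.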

[21] = Antioxidant activity against Primary human whole blood cell assessed as trolox equivalent of total antioxidant capacity at 10 nM incubated for 24 hrs (19.3 to 32.5 mmolequiv/L ); assay type: functional
PC-12 [22] = experiment: Inhibition of MPP+ induced GSH level in rat PC-12 cells at 100 nM preincubated with compound for 24 hrs followed by MPP+ treatment for 24 hrs by DTNB reagent based analysis; assay type: functional, cell-based; details: time 48.0 hrs
[23] = Stability of the compound in phosphate buffer assessed as chemical hydrolysis by measuring observed rate constant at pH 7.4; assay type: physicochemical
Method in brief: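 Chemical hydrolysis at 37 °C in hydrochloric acid buffer pH 1.2 or phosphate buffer pH 7.4. Remaining compound followed by HPLC with UV detection. t1/2 and k_obs are means of three experiments ± SD.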

[24] = Genotoxicity in human Lymphocyte assessed as sister chromatid exchange measured per cells at 250 nM incubated for 72 hrs giemsa staining based fluorescence method (reference value: 6.6 to 14.3); assay type: toxicity, cell-based; details: 0.25 µM
[25] = Antioxidant activity against Primary human whole blood cell assessed as H2O2 equivalent of total oxidative stress at 250 nM incubated for 24 hrs (0.6 to 1.9 micromolequiv/L); assay type: functional

Kobs [1]: 0.008 h⁻¹
Kobs [2]: 0.332 h⁻¹
Kobs [23]: 0.015 h⁻¹
Structure (SMILES): C#CCSC[C@H]1NC(=O)[C@H](Cc2ccc(OC(C)=O)c(OC(C)=O)c2)NC1=O
Activity [3]: 0.13 pg/mL
Activity [4]: Non-Toxic
Activity [5]: 0.14 pg/mL
Activity [6]: 0.14 pg/mL
Activity (PC-12 [7]): Active
Activity [8]: 38.1
Activity [9]: 36.9
Activity [10]: 0.12 pg/mL
inhibition (PC-12 [11]): Active
Activity [12]: 19.4 mmolequiv/L
Activity [13]: 0.7 umolequiv/L
Activity [14]: 0.7 umolequiv/L
Activity [15]: 0.6 umolequiv/L
Activity [16]: 37.6
Activity [17]: 35.9
Activity [18]: 14.8 mmolequiv/L
Activity [19]: 0.13 pg/mL
Activity [20]: Non-Toxic
Activity [21]: 19.4 mmolequiv/L
inhibition (PC-12 [22]): Active
Activity [24]: 7.1
Activity [25]: 0.7 umolequiv/L

Kobs [1]: 0.029 h⁻¹
Kobs [2]: 7.22 h⁻¹
Kobs [23]: 0.022 h⁻¹
Structure (SMILES): C=CCSC[C@H]1NC(=O)[C@H](Cc2ccc(OC(C)=O)c(OC(C)=O)c2)NC1=O
Activity [3]: 0.13 pg/mL
Activity [4]: Non-Toxic
Activity [5]: 0.14 pg/mL
Activity [6]: 0.13 pg/mL
Activity (PC-12 [7]): Active
Activity [8]: 37.6
Activity [9]: 36.3
Activity [10]: 0.12 pg/mL
inhibition (PC-12 [11]): Active
Activity [12]: 18.4 mmolequiv/L
Activity [13]: 0.7 umolequiv/L
Activity [14]: 0.7 umolequiv/L
Activity [15]: 0.7 umolequiv/L
Activity [16]: 37.4
Activity [17]: 35.7
Activity [18]: 14.9 mmolequiv/L
Activity [19]: 0.12 pg/mL
Activity [20]: Non-Toxic
Activity [21]: 19.2 mmolequiv/L
inhibition (PC-12 [22]): inactive
Activity [24]: 7.1
Activity [25]: 0.7 umolequiv/L
